Experimental data reported in ChEMBL document CHEMBL1671867, “Novel polymyxin derivatives carrying only three positive charges are effective antibacterial agents” (Antimicrob Agents Chemother, 2008).
Converted amounts (≈) assume the structure as drawn.

What was measured:
Escherichia coli [1] = experiment: Antibacterial activity against 5 x 10^5 CFU/ml Escherichia coli ATCC […] by Etest method in presence of […] NAB739; type: functional
Escherichia coli [2] = experiment: Antibacterial activity against Escherichia coli ATCC […] by Etest method in presence of NAB7061; type: functional
Acinetobacter baumannii [3] = experiment: Antibacterial activity against Acinetobacter baumannii F264 by Etest method in presence of 1 ug/ml NAB739; type: functional
Escherichia coli [4] = experiment: Antibacterial activity against 5 x 10^5 CFU/ml Escherichia coli ATCC […] by Etest method by Etest in presence of 8 ug/ml NAB7061; type: functional
Escherichia coli [5] = experiment: Antibacterial activity against Escherichia coli ATCC […] by Etest method in presence of 2 ug/ml NAB7062; type: functional
Escherichia coli [6] = experiment: Antibacterial activity against Escherichia coli IH3080 by Etest method in presence of 4 ug/ml NAB7064; type: functional
Klebsiella pneumoniae [7] = experiment: Antibacterial activity against Klebsiella pneumoniae ATCC 13883 by Etest method in presence of 4 ug/ml NAB7061; type: functional
Outline: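 MICs of the antibiotic taken from E-strips on Mueller-Hinton agar, run both with and without peptide. […] Inoculum was prepared per the strip manufacturer, matching CLSI M2-A9.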

Enterobacter cloacae [8] = experiment: Antibacterial activity against Enterobacter cloacae ATCC 23355 […] by Etest method in presence of 4 ug/ml NAB7064; type: functional
Escherichia coli [9] = experiment: Antibacterial activity against Escherichia coli NCTC13353 by Etest method in presence of 4 ug/ml NAB7062; type: functional
Klebsiella pneumoniae [10] = experiment: Antibacterial activity against Klebsiella pneumoniae by Etest method in presence of 4 ug/ml NAB7064; type: functional
Klebsiella oxytoca [11] = experiment: Antibacterial activity against Klebsiella oxytoca ATCC 13182 by Etest method in presence of 4 ug/ml NAB7065; type: functional
Klebsiella oxytoca [12] = experiment: Antibacterial activity against Klebsiella oxytoca CCUG51683 by Etest method in presence of 4 ug/ml NAB7066; type: functional
Enterobacter cloacae [13] = experiment: Antibacterial activity against Enterobacter cloacae CCUG52947 by Etest method in presence of 4 ug/ml NAB7067; type: functional
Acinetobacter baumannii [14] = experiment: Antibacterial activity against Acinetobacter baumannii ATCC 19606 by Etest method in presence of 4 ug/ml NAB7070; type: functional
Pseudomonas aeruginosa = experiment: Antibacterial activity against Pseudomonas aeruginosa ATCC 27853 by Etest method in presence of 4 ug/ml NAB7075; type: functional
Escherichia coli [15] = experiment: microbe, parasite or virus in culture; conditions: ATCC 25992
Escherichia coli [16] = experiment: microbe, parasite or virus in culture; conditions: ATCC 25992; remark: listed apart in the source

CO[C@H]1/C=C/O[C@@]2(C)Oc3c(C)c(O)c4c(O)c(c(/C=N/N5CCN(C)CC5)c(O)c4c3C2=O)NC(=O)/C(C)=C\C=C\[C@H](C)[C@H](O)[C@@H](C)[C@@H](O)[C@@H](C)[C@H](OC(C)=O)[C@@H]1C [RIFAMPIN]
MIC (Escherichia coli [1]): 12 µg/mL
fractional inhibitory concentration index (FICI) (Escherichia coli [2]): 0.071
MIC (Acinetobacter baumannii [3]): 0.016 µg/mL
MIC (Escherichia coli [4]): 0.006 µg/mL
MIC (Escherichia coli [5]): 0.064 µg/mL
MIC (Escherichia coli [6]): 0.023 µg/mL
MIC (Klebsiella pneumoniae [7]): 0.064 µg/mL
MIC (Enterobacter cloacae [8]): 0.008 µg/mL
MIC (Escherichia coli [9]): 0.064 µg/mL
MIC (Klebsiella pneumoniae [10]): 0.19 µg/mL
MIC (Klebsiella oxytoca [11]): 0.032 µg/mL
MIC (Klebsiella oxytoca [12]): 0.012 µg/mL
MIC (Enterobacter cloacae [13]): 0.032 µg/mL
MIC (Acinetobacter baumannii [14]): 0.094 µg/mL
MIC (Pseudomonas aeruginosa): 12 µg/mL
MIC (Escherichia coli [15]): 8 µg/mL (≈ 9.72 µM)
MIC (Escherichia coli [16]): 8 µg/mL (≈ 9.72 µM)
